Experimental data of several laboratories.
Protocols differ between the studies behind these lines.
Target: Tyrosine-protein kinase Lck (LCK, Homo sapiens, UniProt P06239)

For Cc1nn(C)cc1-c1nc2c(N3CCN(Cc4ccc(Cl)cc4)CC3)c(Cl)cnc2[nH]1, the remaining binding was 100% (binding, competition with immobilised ligand; 1 µM).
With Clc1ccc2c(C3CCN(CCc4c[nH]c5ccccc45)CC3)c[nH]c2c1 the inhibition was 66% (enzyme activity, inhibitor; 10 µM).
N#CC1(c2ccccn2)CCN(Cc2cc(C(=O)O)c(=O)n3ccccc23)CC1 gave a remaining binding of 97% (cell-free assay, competition with immobilised ligand; 1 µM).
The remaining activity of O=c1[nH]c2ccccc2n1C1CCN(Cc2ccc(-c3[nH]c4cc5ncnc5cc4nc3-c3ccccc3)cc2)CC1 is reported as 98.2% (enzyme activity, inhibitor; 0.5 µM).
For Cn1cc(-c2cc(F)cc(N3CCn4c(cc5c4CCCC5)C3=O)c2CO)cc(Nc2ccc(N3CCN(C4COC4)CC3)cn2)c1=O, the inhibition was -1% (enzyme activity, inhibitor; 0.1 µM).
The remaining binding of Cn1cncc1[C@](O)(COc1ccc(C#N)cc1-c1ccc(OC(F)(F)F)cc1)c1ccc(C#N)cc1 is reported as 82% (cell-free assay, competition with immobilised ligand; 1 µM).
With Nc1ncc(-c2nc(N3CCOCC3)nc(N3CCOCC3)n2)c(C(F)F)n1 the remaining activity was 92% (enzyme activity, inhibitor; 10 µM).
C#Cc1n[nH]c2c(-c3cn([C@@H](C)c4ccccc4)c(=O)[nH]c3=O)cc(F)cc12 gave an inhibition of 10.5% (enzyme activity, inhibitor; 0.1 µM).
The remaining activity of CC(C)(C)c1cc(C=C(C#N)C#N)cc(Br)c1O is reported as 87.8% (enzyme activity, inhibitor; 0.5 µM).
For COc1ncccc1-c1cnn2ccc(N3CCN(C(=O)OC(C)C)CC3)nc12, the remaining binding was 100% (binding, competition with immobilised ligand; 1 µM).
C#Cc1n[nH]c2c(-c3cn([C@@H](C)c4ccccn4)c(=O)[nH]c3=O)cc(F)cc12 gave an inhibition of 8.8% (enzyme activity, inhibitor; 0.1 µM).
